According to ChEMBL document CHEMBL1156683, “Basic 3-hydroxypyridin-4-ones: potential antimalarial agents” (Eur J Med Chem, 2008):

Experiments:
[1] = Partition coefficient, log P of the compound; assay type: physicochemical; details: octanol/water
In short: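 Calculated from the measured octanol/MOPS pH 7.4 distribution coefficient divided by the fraction of neutral species at pH 7.4, which is derived from the measured pKa values.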

Rattus norvegicus [2] = assay: Iron-clearing efficiency in po dosed [59Fe]ferritin-loaded Wistar rat assessed as iron mobilization; assay type: functional
In short: (§1)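 Male Wistar rats, normal, fasted, 190–230 g. Hepatocytes labelled with ⁵⁹Fe by tail-vein [⁵⁹Fe]ferritin; chelator given orally 1 h later, controls received water. Individual metabolic cages collected urine and faeces; food allowed 1 h after dosing, water unrestricted. Killed 24 h after ferritin; liver and gastrointestinal tract with contents and faeces gamma counted.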

Plasmodium falciparum = assay: Antimalarial activity against chloroquine-resistant Plasmodium falciparum TM267TR after 24 hrs by [3H]hypoxanthine; assay type: functional, organism-based
In short: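 Clone maintained in human red cells in RPMI 1640 with 10% human serum, 25 mM HEPES and 25 mM NaHCO₃. Cultures were sorbitol-synchronized, washed, then diluted with normal red cells to 1% hematocrit and 0.5% parasitemia. Incubated with serial dilutions of chelator. ³H-hypoxanthine pulse for a further 18 h, then harvested and counted by scintillation. IC₅₀ by non-linear regression of triplicate dose-response curves.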

Rattus norvegicus [3] = assay: Iron-clearing efficiency in po dosed [59Fe]ferritin-loaded Wistar rat assessed as iron removal; assay type: functional; in short: as §1
[4] = Octanol-MOPS buffer distribution coefficient, DC at pH 7.4; assay type: physicochemical; details: octanol/water
In short: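 Automated continuous-flow filter-probe method, 1-octanol versus 50 mM MOPS buffer pH 7.4, phases mutually presaturated. Compound dissolved in buffer to absorbance 0.5–1.5 units at a preselected wavelength; aqueous phase separated by hydrophilic cellulose filter and read by absorbance. n = 5.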

[5] = Dissociation constant, pKa corresponding to protonation of the 4-hydroxy group by spectrophotometric titration; assay type: physicochemical
In short: (§2)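 Ligand protonation constants from an automated titration system, potentiometric and spectrophotometric read-outs. Values optimized by non-linear least-squares regression, accuracy ±0.02 pH unit.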

[6] = Dissociation constant, pKa corresponding to deprotonation of the basic substituent by spectrophotometric titration; assay type: physicochemical; in short: as §2
[7] = Dissociation constant, pKa corresponding to dissociation of the 3-hydroxyl group by spectrophotometric titration; assay type: physicochemical; in short: as §2
[8] = Dissociation constant, pKa corresponding to protonation of the 4-hydroxy group by potentiometric titration; assay type: physicochemical; in short: as §2
[9] = Dissociation constant, pKa corresponding to deprotonation of the basic substituent by potentiometric titration; assay type: physicochemical; in short: as §2
[10] = Dissociation constant, pKa corresponding to dissociation of the 3-hydroxyl group by potentiometric titration; assay type: physicochemical; in short: as §2

SMILES	logP [1]	Activity (Rattus norvegicus [2])	IC50 (Plasmodium falciparum)	Activity (Rattus norvegicus [3])	D [4]	pKa [5]	pKa [6]	pKa [7]	pKa [8]	pKa [9]	pKa [10]
CCn1ccc(=O)c(O)c1C(C)O (stereo unspecified)	-0.557	48.4%	45 µM	44.5%	0.266						
Cn1c(CO)cc(=O)c(O)c1CN1CCCCC1	0.295		29 µM		1.636	2.41	6.67	10.4	2.14	6.74	10.5
Cn1c(CO)cc(=O)c(O)c1CN1CCOCC1	-0.765		35 µM		0.17	2.14	4.99	9.75	1.98	5.1	9.77
Cc1c(O)c(=O)ccn1CCN1CCCCC1	0.31	22.7%	35 µM	18.8%	0.96	2.88	7.47	9.71	2.77	7.42	9.63
O=c1ccn(CCN2CCCCC2)c(CO)c1O	0.019	23.3%	10 µM	19.4%	0.501	2.2	7.43	9.24	2.25	7.35	9.28
Cc1c(O)c(=O)ccn1CCN(C)C	-0.657	13%	80 µM	9.1%	0.154	2.86	7.02	9.58	2.74	7.05	9.75
Cn1cc(O)c(=O)cc1CN1CCCCC1	0.64		31 µM		3.493	2.16	6.72	8.86	2.15	6.74	8.85
CC(O)c1c(O)c(=O)ccn1CCN1CCCCC1 (stereo unspecified)	0.242	23.1%	8 µM	19.2%	0.908	2.14	7.35	8.73	2.17	7.37	8.7
CCc1c(O)c(=O)ccn1CCCn1ccnc1	-0.326	6.8%	65 µM	2.9%	0.42	3.15	6.47	9.66	3.09	6.55	9.71
Cc1c(O)c(=O)ccn1CCCn1ccnc1	-0.392	5.3%	85 µM	1.4%	0.344	3.08	6.71	9.82	3.13	6.6	9.92
CCN(CC)CCn1ccc(=O)c(O)c1C	0.059	12.4%	50 µM	8.5%	0.493	2.66	7.5	9.6	2.63	7.53	9.65
CCc1c(O)c(=O)ccn1CCN1CCCCC1	0.946	30.4%	25 µM	26.5%	4.591	2.74	7.38	9.7	2.73	7.34	9.67
Cc1c(O)c(=O)ccn1CCN1CCOCC1	-0.909		50 µM		0.122	2.64	4.91	9.68	2.67	4.89	9.71
Cc1cc(=O)c(O)c(CN2CCCCC2)n1C	0.559		23 µM		2.536	2.73	6.98	10.3	2.5	7.07	10.8
CCc1c(O)c(=O)ccn1CCN(C)C	-0.114	20.3%	85 µM	16.4%	0.538	2.68	7.16	9.58	2.62	6.88	9.66
O=c1cc(CN2CCCCC2)n(CCN2CCCCC2)cc1O	1.84		21.5 µM		26.11	2.04	7.6	8.95	1.16	7.58	8.83
Cc1cc(=O)c(O)c(CN2CCOCC2)n1C	-0.435		50 µM		0.364	2.43	4.82	9.72	2.38	4.89	10.1
CCc1c(O)c(=O)ccn1CC	0.257	58.3%	55 µM	54.4%	1.79						
Cc1c(O)c(=O)ccn1C [DEFERIPRONE]		13.4%	67.5 µM	9.5%	0.17						
